Screens (PubChem)
This is a sample that favours compounds with a hit; in the whole collection about 6.4% have one here.
GRIN3A LBD mod – NR3A (human) ligand-binding domain modulation | NR3A LBD differential scanning fluorimetry, Tm shift; 0% = protein alone, 100% = glycine-bound protein | Tm shift relative to glycine control, % at 25 µM | 2.5% of 340,000 active;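 active = melting temperature shift of at least 10% of the positive control shift, at one fixed dose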
EBV gp42 block – blocks Epstein-Barr virus glycoprotein 42 binding; inhibition, % (tested at 21.74 µM); Q1HVG2; 0.42% of 220,000 active; Fluorescence polarization binding assay, mP read-out; in the data active = inhibition above about 50%
Target sequence (Q1HVG2 whole entry, looked up): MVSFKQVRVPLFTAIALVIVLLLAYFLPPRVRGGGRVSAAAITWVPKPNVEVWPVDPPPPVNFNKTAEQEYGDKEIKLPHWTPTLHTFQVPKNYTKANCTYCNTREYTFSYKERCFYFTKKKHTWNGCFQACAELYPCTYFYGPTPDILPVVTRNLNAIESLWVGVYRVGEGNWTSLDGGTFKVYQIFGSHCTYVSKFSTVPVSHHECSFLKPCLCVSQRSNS
MPTP block – inhibitors of mitochondrial permeability transition pore | isolated mouse mitochondria, Ca2+ swelling absorbance, 30 min | inhibition, % at 10 µM | 1.4% of 360,000 active | AID 602449;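 active = inhibition of 50% or more, scaled per plate between neutral and stimulator controls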;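 also: 0% = DMSO wells given calcium and 100% = 1 mM EGTA wells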
TbMetRS inhib – blocks T. brucei methionyl-tRNA synthetase activity. purified T. brucei MetRS, ATP depletion, Kinase-Glo luminescence. inhibition, % at 11.9 µM. 0.4% of 360,000 active;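 active = inhibition above a per-plate cutoff of the control wells' mean inhibition plus 3 SD, cut at about 5.5% in these data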;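 also: 0% = DMSO wells median and 100% = median of wells with control inhibitor compound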
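System: purified T. brucei MetRS enzyme / Detection: Kinase-Glo luciferase luminescence reporting remaining unconsumed ATP / Medium: HEPES buffer with MgCl2, KCl, DTT, spermine, BSA, pyrophosphatase / Replication: singlicate, one well per compound / Evaluation: percent inhibition relative to median high and low control wells / Schedule: 2 h aminoacylation at 25 °C after 15 min preincubation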
CHOP inh – inhibitors of CHOP induction in ER stress response. CHO-K1 CHOP-promoter luciferase, tunicamycin-induced, 15-18 h. inhibition, % at 10 µM. 3.8% of 220,000 active. AID 2732;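 active = compounds that reduced the stress-induced luciferase reporter signal by more than about 70% of percent inhibition, limit read from the data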;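 also: 0% = tunicamycin plus vehicle and 100% = wells without tunicamycin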
WT yeast gro inh – growth inhibition of WT yeast, mitochondrial fusion screen; 2.1% of 190,000 active; inhibition, % at 10 µM; mitochondrial fusion phenotypic screen, WT strain; in the data active = inhibition above about 58%; tested in S. cerevisiae
CHOP confirm – confirmation of CHOP induction inhibitors | shares compounds with CHOP inh | CHO-CHOP promoter luciferase reporter, tunicamycin-induced, luminescence | inhibition, % at 10 µM | 45% of 2,100 active;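 active = mean of three repeat readings of reporter signal inhibition above a set limit, cut at about 70% in these data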;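 also: 0% = tunicamycin plus vehicle and 100% = wells lacking tunicamycin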
Starred values were filed as active, the others as inactive; . = no result given.

SMILES | GRIN3A LBD mod | EBV gp42 block | MPTP block | TbMetRS inhib | CHOP inh | WT yeast gro inh | CHOP confirm
CCn1c(SC(C)C(=O)NC2CCCc3ccccc32)nnc1-c1cccs1 (stereo not given) | 0.8 | 0.1 | 3.2 | -1.1 | 1.1 | -8.9 | .
O=C(Nc1ccc(Oc2c(F)c(F)c(F)c(F)c2F)cc1)OC1CCN2Cc3ccccc3N=C12 (stereo not given) | -1.7 | -19.2 | 0.4 | -0.3 | 100.2* | . | 125.4*
Cc1cc(N)ncc1[N+](=O)[O-] | -0.5 | . | 0.5 | -0.5 | . | . | .
O=C(Nc1ccccc1N1CCN(C(=O)c2ccccc2)CC1)c1cc2ccccc2o1 | 1.4 | -2.8 | -3.9 | -0.5 | 97.6* | 28.3 | 25.7
CCCCc1c(C)nn(-c2nnc3c4ccccc4n(C)c3n2)c1C | 1.2 | -26.0 | -0.2 | -1.2 | 106.5* | 47.9 | 38.5
O=C(N=Nc1c(O)n(Cc2ccccc2)c2ccccc12)c1cc2ccccc2cc1O | 12.6* | 3.7 | 1.5 | -0.5 | 106.3* | 69.8* | 95.1*
O=C(CSc1nnc(COc2ccc(Cl)cc2)o1)NC1CCCCC1 | 2.8 | . | 16.2 | -0.4 | . | . | .
Cc1cc(Sc2ncnc(N)c2[N+](=O)[O-])ncn1 | -1.2 | -7.1 | -0.6 | 0.2 | 106.2* | -11.2 | 60.6
S=C(Nc1cccc(Cl)c1)N1CCN(c2ccccn2)CC1 | 0.9 | . | 0.5 | 1.1 | . | . | .
O=C(Cn1cnc2c(nc3n2CCCCC3)c1=O)Nc1cccc(C(F)(F)F)c1 | 1.0 | . | -0.9 | 0.4 | . | . | .
Cc1ccc(C)c(C(=O)C(C)OC(=O)CN2C(=O)NC3(CC(C)CC(C)(C)C3)C2=O)c1 (stereo not given) | 3.7 | . | -0.1 | 0.3 | . | . | .
Cc1nc2ccccc2c(=O)n1NC(=O)Cc1ccc(Br)cc1 | 0.0 | -9.3 | 1.4 | 0.6 | -4.5 | 8.8 | .
O=S(=O)(Nc1cc(Sc2ncn[nH]2)c(O)c2ccccc12)c1ccccc1 | -1.4 | -17.0 | 0.6 | 1.0 | 105.7* | 23.6 | 77.2*
Cn1nc(-c2ccc(C(=O)Nc3ccc(F)cc3)cc2)c2ccccc2c1=O | -0.6 | -13.1 | -0.7 | -0.2 | 100.6* | 0.5 | 48.5
COc1cc2nc(CSc3nc(-c4ccc(F)cc4)cs3)[nH]c(=O)c2cc1OC | -8.0 | -26.4 | 1.0 | 0.6 | 104.7* | -4.4 | 50.7
Cc1ccc(NC(c2ccccc2)c2nc3ccccc3[nH]c2=O)cc1 (stereo not given) | -3.9 | -9.6 | 5.5 | -0.6 | 101.5* | . | 9.9
CCc1ccc(/C=c2\s/c(=C\C(=O)C(C)(C)C)[nH]c2=O)cc1 | 9.2 | -0.1 | 5.6 | -0.4 | 106.6* | -1.0 | 80.1*
CSc1ccc(CNCc2ccc3c(c2)OCO3)cc1 | 0.5 | . | -0.4 | -1.3 | . | . | .
O=C(CCCN1C(=O)/C(=C\c2ccccc2)SC1=S)Nc1ccc(O)cc1 | 6.1 | 2.5 | -0.2 | -0.6 | 97.6* | -13.3 | 18.4
CC(NC(=O)/C(C#N)=C/c1ccc(Cl)c([N+](=O)[O-])c1)c1ccccc1 (stereo not given) | -7.4 | -6.5 | . | . | 105.3* | 76.3 | 94.0*
CN1CCN(C2CN(Cc3cn(Cc4ccc(F)cc4)nn3)S(=O)(=O)C2)CC1 (stereo not given) | . | . | -0.1 | -1.2 | . | . | .
CCOC(=O)C1=C(COC(=O)C2CC(=O)N(c3ccccc3CC)C2)NC(=O)NC1C (stereo not given) | . | . | 0.7 | 0.5 | . | . | .
O=C1c2ccccc2C(=O)N1OS(=O)(=O)c1ccccc1 | . | -11.1 | . | . | 107.8* | -1.6 | -58.0
COc1ccc(N=C(N)N=C(N)N)c(OC)c1 | 5.4 | -9.9 | -1.3 | 0.3 | -5.0 | -17.7 | .
CSc1nc2c(c(=O)[nH]c(=O)n2C)n1CCCc1ccccc1 | 0.1 | . | 0.2 | -0.3 | . | . | .
Cc1nc(SCC(=O)Nc2ccccc2)c2oc3ccccc3c2n1 | 0.3 | -13.8 | 3.5 | 0.4 | 96.4* | -7.6 | 32.3
Cc1ccc([C@@H]2C[C@H]3[C@@H](CN2S(=O)(=O)c2ccc(C)cc2)C(=O)C[C@@H](c2ccccc2)N3S(=O)(=O)c2ccc(C)cc2)cc1 | . | . | -0.6 | -0.6 | . | . | .
Cc1nnc(-c2cccc(Br)c2)c2cn(-c3ccccc3)nc12 | 4.1 | 8.6 | 13.4 | 0.4 | 66.5 | 12.4 | .
O=C(Oc1ccc(O)cc1)C12CC3CC(CC(C3)C1)C2 | -1.4 | 7.1 | -1.9 | -0.1 | 105.8* | 1.0 | 115.9*
